Screening data from PubChem BioAssay.
H9c2 TAG inh: inhibitors of triacylglycerol accumulation, primary screen, cell-based, uHTS, fluorescence, H9c2 | H9c2 cells, Nile Red lipid (TAG) fluorescence; cells loaded with 200 µM oleic acid | 230,000 tested, 0.66% active | inhibition, % at 12.5 µM;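 active = pattern-corrected inhibition of lipid staining of at least 50% with the nuclear-stain viability signal not falling by more than 50%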;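 note: 0% = DMSO wells and 100% = triacsin C control wells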
Calb FLC: C. albicans growth inhibition with fluconazole, primary screen, CaCi-2 strain, Alamar Blue fluorescence; C. albicans CaCi-2 + fluconazole, 48 h; growth inhibition, % (test concentration not listed); 300,000 tested, 0.57% active; AID 1979, 2009;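 active = growth inhibition above about 58% in most replicates, limit read from the data, passing the limit was not always enough; inconclusive = exactly half the replicates above a set limit; inactive = most replicates below a set limit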;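 note: all wells also contain fluconazole at 8 µg/ml as a sub-toxic cotreatment; 0% = median of DMSO wells and 100% = median of geldanamycin control wells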
MC4R antagonist: MC4R antagonists of cAMP signaling, primary screen, cell-based, TR-FRET, antagonist arm of biased-ligand search; Melanocortin receptor 4 (Homo sapiens), P32245; AID 540295, 2011; MC4R-expressing cells, MTII-stimulated cAMP, LANCE TR-FRET; inhibition, % at 6.5 µM; 360,000 tested, 0.48% active;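 active = inhibition above its plate's cutoff, the mean of tested wells on that plate plus 3 SD, cut at about 29% in these data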;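 note: 0% = Melanotan II alone and 100% = Melanotan II plus saturating MCL0020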
Target sequence (P32245 whole entry, looked up): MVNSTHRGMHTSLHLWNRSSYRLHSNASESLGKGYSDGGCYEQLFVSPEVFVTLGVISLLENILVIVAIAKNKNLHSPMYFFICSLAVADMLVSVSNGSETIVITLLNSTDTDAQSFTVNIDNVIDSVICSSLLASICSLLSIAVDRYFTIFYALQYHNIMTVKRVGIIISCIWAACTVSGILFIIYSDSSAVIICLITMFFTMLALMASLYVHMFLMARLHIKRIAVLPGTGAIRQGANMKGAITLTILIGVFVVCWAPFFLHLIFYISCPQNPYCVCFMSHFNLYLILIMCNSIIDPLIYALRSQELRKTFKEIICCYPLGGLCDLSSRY
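Material – human MC4R-expressing U2OS cells · Repeats – no replicates · Detection – TR-FRET with Eu-cAMP and labeled anti-cAMP, 671 nm · Times – compound 30 min, challenge 1 h, detection 1 h · Compound – single nominal compound dose of 6.5 µM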
GalR3 antagonist: GalR3 antagonists in HEK293 cells, primary screen, cell-based, fluorescence readout | Galanin receptor type 3 (Homo sapiens), O60755 | HEK293 GalR3-CNG cAMP membrane potential fluorescence; galR3 body fused to GalR1 C-terminus | inhibition, % at 3 µM | 360,000 tested, 0.44% active | AID 651719, 2012;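 active = inhibition above the screen-wide average plus 3 SD, cut at about 13% in these data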;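 note: forskolin and galanin both at EC90 stimulate the cells; cAMP rise reported by CNG channel membrane potential dye signal; 0% = forskolin plus galanin with DMSO and 100% = forskolin alone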
Target sequence (O60755 1-299 limits assumed): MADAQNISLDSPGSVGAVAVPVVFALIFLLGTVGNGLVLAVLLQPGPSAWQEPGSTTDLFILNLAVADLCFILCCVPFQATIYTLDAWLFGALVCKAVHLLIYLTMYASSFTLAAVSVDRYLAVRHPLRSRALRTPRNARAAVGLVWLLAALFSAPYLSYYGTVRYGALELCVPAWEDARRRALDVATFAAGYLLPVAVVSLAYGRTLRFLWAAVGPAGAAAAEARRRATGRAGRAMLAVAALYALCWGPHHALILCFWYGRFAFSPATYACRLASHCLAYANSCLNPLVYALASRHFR
Efflux pump mplx: inhibitors of Candida efflux pumps in yeast, primary screen, S. cerevisiae, Nile Red, multiplex; S. cerevisiae Candida pump triplex; inhibition, % at 10 µM; 330,000 tested, 0.44% active; AID 485275, 2010;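 active = plate passing quality check with inhibition over a set limit, or well fluorescence over plate mean plus 4 SD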;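 note: Nile Red retained in pooled yeast measured as flow cytometry median fluorescence; 0% = buffer negative control and 100% = Enniatin B positive control; higher means more Nile Red kept so more efflux inhibition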
MC4R barr agon: MC4R agonists recruiting beta-arrestin, primary screen, cell-based, luminescence, agonist arm of biased-ligand search. Melanocortin receptor 4 (Homo sapiens), P32245. U2OS MC4R beta-arrestin complementation; percent of melanotan II response, DMSO zero. activation, % at 8.9 µM. 360,000 tested, 0.98% active;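 active = activation above a per-plate cutoff, the mean activation of sample wells on that plate plus 3 SD, cut at about 8% in these data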
Cmpd fluor yeast: counter-screen for efflux pump inhibitors: compound fluorescence; S. cerevisiae AD/pABC3, flow cytometry; 1,700 tested, 4% active; shares compounds with Efflux pump mplx; fluorescence ratio to DMSO, % at 10 µM;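 active = fluorescence ratio to DMSO above its plate's cutoff, the plate mean ratio plus 5 SD, cut at about 210% in these data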;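 note: unstained yeast with no Nile Red so the signal is compound autofluorescence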
CaMdr1 efflux inh: inhibitors of Candida albicans Mdr1 efflux, confirmation, flow cytometry, singleplex, Cherry Pick1 set | AID 588518, 2011 | S. cerevisiae AD/CaMDR1, Nile Red efflux | inhibition, % at 10 µM | shares compounds with Efflux pump mplx | 1,700 tested, 1% active; in the data active = inhibition above about 26%;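 note: 0% = DMSO vehicle and 100% = reference inhibitor; higher means more Nile Red retained so more efflux inhibition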
Cdr2 pump inh: inhibitors of Candida albicans Cdr2 efflux pump, confirmation, S. cerevisiae AD/CaCDR2, flow cytometry, cherry pick 1, singleplex; shares compounds with Efflux pump mplx; Nile Red retention; Nile Red retention ratio vs DMSO, % at 10 µM; 1,700 tested, 4% active; in the data active = Nile Red retention ratio vs DMSO above about 190%;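 note: higher ratio means more blocking of Cdr2 efflux of the dye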
Cdr1 pump inh: inhibitors of Candida albicans Cdr1 efflux pump, confirmation, S. cerevisiae AD/CaCDR1, flow cytometry, cherry pick 1, singleplex. 1,700 tested, 1% active. Nile Red efflux. AID 588522, 2011. shares compounds with Efflux pump mplx. inhibition, % at 10 µM;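 active = inhibition above the screen-wide mean plus twice its standard deviation, cut at about 32% in these data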
The depositor's hits bear a star; ? = inconclusive; . = no result given. In the library only some 2.9% were active in any assay of this set; here they are far more common.

SMILES | H9c2 TAG inh | Calb FLC | MC4R antagonist | GalR3 antagonist | Efflux pump mplx | MC4R barr agon | Cmpd fluor yeast | CaMdr1 efflux inh | Cdr2 pump inh | Cdr1 pump inh
COc1cc(SC)ccc1C(=O)Nc1ccncc1 | 2 | -6 | 4 | -3 | 0 | 0 | . | . | . | .
C[C@@H]1CN([C@H](C)CO)S(=O)(=O)c2ccc(Br)cc2O[C@@H]1CN(C)Cc1ccc(-c2ccccc2)cc1 | -8 | . | 17 | 0 | . | -1 | . | . | . | .
CCn1c(SCC(=O)N/N=C/C(C)=C/c2ccco2)nnc1-c1ccccc1 | 10 | -5 | -5 | -4 | 0.8* | -1 | 117 | 0 | 110 | 0
O=S1(=O)CCN(Cc2cccnc2)CC1 | 13 | . | 3 | -6 | . | -1 | . | . | . | .
COc1ccc(C(=O)O/N=C(\N)c2ccccc2)cc1 | . | -20 | 12 | -11 | 0 | 0 | . | . | . | .
CCOc1ccccc1NC(=S)NC1CC2CCC1C2 (configuration not stated) | . | -35 | 1 | . | 1.1* | -1 | 102 | 0 | 108 | 0
O=C(CSc1nc2c(sc3ccccc32)c(=O)n1CCc1ccccc1)NCc1ccco1 | . | -4 | 1 | -2 | 1.5* | -3 | 95 | 0 | 96 | 0
O=[N+]([O-])c1ccc(O)c(/C=N/n2cnnc2)c1 | . | 4 | 12 | -1 | 0 | -3 | . | . | . | .
CC(=O)Nc1ccc(C(=O)N/N=C/c2ccc(F)cc2)cc1 | -18 | 8 | 20 | -3 | 0.6* | -2 | 95 | 0 | 103 | 0
CCOc1ccc(NC(=O)CSc2ncn[nH]2)c([N+](=O)[O-])c1 | -13 | -7 | -4 | -1 | 18* | 1 | 98 | 0 | 85 | 0
Cc1cc(Cl)c2oc(C(=O)NCC(C)(C)N3CCOCC3)c(C)c2c1 | . | 17 | 2 | -10 | 0.6* | -3 | 128 | 0 | 102 | 0
NC(=O)c1c(N)[nH]c(C(=O)c2ccccc2)c1-c1ccc(Br)cc1 | . | . | . | -4 | . | . | . | . | . | .
CCc1nnc(NC(=O)c2cccc(OC)c2)s1 | 6 | -16 | 7 | 2 | 0 | 0 | . | . | . | .
COC(=O)c1ccccc1NC1OC(=O)c2ccccc21 (configuration not stated) | 5 | 3 | -3 | 2 | 91* | -1 | 101 | 0 | 94 | 0
O=C(C(=O)N1CCN(c2ccccc2F)CC1)c1ccccc1 | . | . | . | -4 | . | . | . | . | . | .
C[C@H](CO)N1C[C@H](C)[C@@H](CN(C)S(=O)(=O)c2cccs2)Oc2c(NC(=O)Nc3ccc4c(c3)OCO4)cccc2C1=O | -17 | . | 12 | -2 | 0 | -1 | 102 | 0 | 116 | 0
COCCN1C(=O)/C(=C/c2ccc(N3CCCC3)cc2C)SC1=S | -202 | . | -7 | -1 | 2.2* | -2 | 318* | 1 | 129 | 0
Cc1ccc(CC2C(=O)N(c3cc(Cl)ccn3)C(=O)C2C)cc1 (configuration not stated) | 4 | -17 | 4 | -2 | 0 | 0 | . | . | . | .
Cc1sc2ncnc(N/N=C/c3cccc(O)c3)c2c1C | . | 5 | 5 | 1 | 0 | -2 | . | . | . | .
O=C(CN1C(=O)CCSc2ccccc21)Nc1ccc(F)cc1 | . | 11 | 8 | -5 | 0 | -1 | 99 | 0 | 98 | 0
NC(=S)NNC(=O)[C@@H]1CCCC[C@@H]1C(=O)O | . | -2 | -1 | . | 15* | -2 | 101 | 0 | 104 | 0
COc1cc(NC(=O)C2CCCCN2)ccc1OCC(C)C (configuration not stated) | . | -13 | 5 | -1 | 0.5* | 2 | 98 | 0 | 100 | 0
CCNC(=O)C1(C)CCN(Cc2csc(-c3ccccc3)n2)C1 (configuration not stated) | 7 | . | -1 | -5 | . | -2 | . | . | . | .
CCN1CCN(Cc2ccc(NC(=O)c3cc(NC(=O)c4ccc5n[nH]nc5c4)cc(OC)c3)cc2C(F)(F)F)CC1 | 4 | 5 | 3 | -5 | 0 | 0 | . | . | . | .
O=S(=O)(c1ccc(F)cc1)N1CCCc2nc(-c3ccccc3)ccc21 | . | . | . | -5 | . | . | . | . | . | .
SMILES | H9c2 TAG inh | Calb FLC | MC4R antagonist | GalR3 antagonist | Efflux pump mplx | MC4R barr agon | Cmpd fluor yeast | CaMdr1 efflux inh | Cdr2 pump inh | Cdr1 pump inh
CCOC(=O)c1sc(=NC(=O)c2ccccc2Br)n(C)c1C | . | 6 | 10 | 0 | 0 | 0 | . | . | . | .
Cc1ccc2nc(/C(C#N)=C\c3ccc(N4CCOCC4)o3)[nH]c2c1 | -145 | 9 | -2 | 1 | 0.5* | -2 | 128 | 0 | 131 | 0
N/C(=N\OC(=O)Cc1cccc2ccccc12)c1ccccn1 | -8 | 0 | 5 | -7 | 1.2* | -2 | 109 | 0 | 109 | 0
Cc1cc(C)c(OCC(=O)Nc2nc(-c3ccccn3)cs2)c(C)c1 | 2 | 1 | 11 | -10 | 0.6* | -1 | 100 | 0 | 100 | 0
CN(C)c1ccc(/C=C/C(=O)c2c(O)c3ccccc3oc2=O)cc1 | -5 | -6 | -9 | -5 | 1.4* | -4 | 182 | 2 | 223* | 1
COc1ccc(N2C(=O)CC(NNC(=O)c3ccco3)C2=O)cc1 (configuration not stated) | -7 | 4 | 7 | -2 | 2.1* | -1 | 105 | 0 | 110 | 0
CCCCc1c(-c2ccccc2OC)ncn1Cc1ccc(F)cc1F | . | . | . | -2 | . | . | . | . | . | .
Cc1ccc2nc(-c3ccc(SCC(=O)Nc4nc(C)cs4)nc3)[nH]c2c1 | . | -5 | 7 | 3 | 0 | 0 | . | . | . | .
COc1ccc(C2CC(=O)C(c3ccc(C(N)=O)cc3)=CN2Cc2ccccc2)cc1 (configuration not stated) | . | . | . | 0 | . | . | . | . | . | .
O=c1oc2ccccc2c(N2CCCCC2)c1[N+](=O)[O-] | . | -15 | 2 | -3 | 1.2* | -1 | 100 | 0 | 98 | 0
